Series [1] is described as follows: Percutaneous permeability through human SCE membrane in Franz diffusion cell after 12 hrs by UV-Vis spectrophotometry relative to hydroxytyrosol. In kind it is ADME. In outline: (§1)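 Franz cells (0.75 cm² area, 4.75 mL receptor) with human stratum corneum/viable epidermis from fresh abdominal surgical skin, used within 24 h of removal. Non-occlusive, 36 ± 1 °C. Receptor sampled hourly up to 12 h, each sample replaced with fresh phase. UV-vis at each compound's λmax against calibration (0.5–25 μg/mL in EtOH). At least three cells, triplicate, mean ± SD.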

A short description of series [2]: Octanol-water partition coefficient, log Kow of the compound by HPLC analysis. In kind it is physicochemical. The settings on record: read-out: log KOW. In outline: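 Reversed-phase HPLC method for log Kow, calibrated with reference standards of known log Kow. Naphthalene (log Kow 3.3) was the most lipophilic standard. Compounds too lipophilic to be resolved were assigned a log Kow above 3.3.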

Series [3] can be described thus: Percutaneous permeability through human SCE membrane in Franz diffusion cell after 12 hrs by UV-Vis spectrophotometry. In kind it is ADME. In outline:
as §1

Where only a bound is given, the exact number is not on record here.

With `CCCCCCCCCC(=O)OCCc1ccc(O)c(O)c1` [HYDROXYTYROSOL DECANOATE], in series [1], the “fold change (FC)” value is on record as 2.2. The logP in series [2] was over 3.3. The compound further returned a permeability in series [3] of 64.18%.

On to `CCCCC/C=C\C/C=C\CCCCCCCC(=O)OCCc1ccc(O)c(O)c1`, for which the “fold change (FC)” value in series [1] was found to be 2.2. Also, the logP in series [2] is over 3.3. The same compound came in with a permeability in series [3] of 60.52%.

On to `CCCCCCCC/C=C/CCCCCCCC(=O)OCCc1ccc(O)c(O)c1`, for which the logP in series [2] is over 3.3.

Take `CCCC(=O)OCCc1ccc(O)c(O)c1` [HYDROXYTYROSOL BUTANOATE]: the “fold change (FC)” value in series [1] was determined as 1.8. The logP in series [2] turned out to be 1.64.

With `CCCCCCCCCCCCCCCCCC(=O)OCCc1ccc(O)c(O)c1` [HYDROXYTYROSOL STERATE], in series [1], the “fold change (FC)” value was 1.7. Further, in series [2], the logP is over 3.3.

Regarding `CCCCCCCCCCCCCCCC(=O)OCCc1ccc(O)c(O)c1` [HYDROXYTYROSOL PALMITATE], in series [1], the “fold change (FC)” value came out at 1.7. Besides, the logP in series [2] is over 3.3.

In the case of `OCCc1ccc(O)c(O)c1` [HYDROXYTYROSOL], the logP in series [2] is 0.809.

`CCCCCCCC/C=C\CCCCCCCC(=O)OCCc1ccc(O)c(O)c1`: in series [1], the “fold change (FC)” value amounted to 3.6. The logP in series [2] was over 3.3.

(Values after ChEMBL document CHEMBL1949600, “Lipophilic hydroxytyrosol esters: fatty acid conjugates for potential topical administration” (J Nat Prod, 2011).)
